Published values gathered from unrelated publications.
Calcitonin-gene-related peptide receptor, CALCRL/RAMP1: Calcitonin-gene-related peptide receptor, CALCRL/RAMP1 (Homo sapiens, UniProt O60894+Q16602)
PTGER4: Prostaglandin E2 receptor EP4 subtype (PTGER4, Homo sapiens, UniProt P35408)
CDK7 with cyclin H: Cyclin-dependent kinase 7, with cyclin H (CDK7, Homo sapiens, UniProt P50613)
HTR1B: 5-hydroxytryptamine receptor 1B (HTR1B, Homo sapiens, UniProt P28222)

Structure (SMILES)	target	assay	setting	inhibition
Oc1cccc(Nc2nc(-c3ccc(F)cc3F)cs2)c1	Calcitonin-gene-related peptide receptor, CALCRL/RAMP1	cell-free assay	10 µM	3%
CCN(CC)c1ccc(C2=NNC(=O)CC2C)cc1[N+](=O)[O-] (stereo not shown)	3',5'-cyclic-AMP phosphodiesterase 4D (PDE4D, Homo sapiens, UniProt Q08499)	enzyme activity, inhibitor	0.1 µM	20%
CC(CN(C)C)C(Oc1cccc2ccccc12)c1cccs1 (stereo not shown)	Sodium-dependent dopamine transporter (Slc6a3, Rattus norvegicus, UniProt P23977)	ligand displacement, radioligand	10 µM, cell membranes	< 70%
O=C(c1ccc(F)cc1)N(Cc1ccccc1)C1CCCCC1	PTGER4	cell-free assay	10 µM	6%
CS(=O)(=O)Nc1cccc(-c2csc(NC(=O)CSc3nc4nccnc4c(=O)n3CCc3ccccc3)n2)c1	Phosphatidylinositol 4-phosphate 5-kinase type-1 beta (PIP5K1B, Homo sapiens, UniProt O14986)	enzyme activity, inhibitor	10 µM	3%
CC(=O)c1nn(CC(=O)N2C[C@H](F)C[C@H]2C(=O)Nc2cccc(Br)n2)c2ccc(-c3cnc(C)nc3)cc12	Prothrombin (F2, Homo sapiens, UniProt P00734)	enzyme activity, inhibitor	10 µM	1.2%
O=c1cc(-c2ccccc2)oc2c1ccc1ccccc12	CDK7 with cyclin H	enzyme activity, inhibitor, ADP detection	10 µM	29.9%
COc1cc(NC(C)=O)c(Cl)cc1C(=O)Nc1nccs1	Calcitonin-gene-related peptide receptor, CALCRL/RAMP1	cell-free assay	10 µM	-1.3%
N#Cc1cc(Cn2c(N3CCCC3)nc3ccccc32)ccc1F	HTR1B	ligand displacement, radioligand	10 µM	-19.3%
CC(/C=C/C=C(\C)C(=O)O)=C\C=C\C=C(C)\C=C\C=C(/C)C(=O)O	CDK7 with cyclin H	enzyme activity, inhibitor, ADP detection	10 µM	38.3%
O=C(c1ccc(Cl)cc1)N(Cc1ccccc1)C1CCCCC1	HTR1B	ligand displacement, radioligand	10 µM	-11.5%
COc1c(C(=O)/C=C(\O)c2ccccc2)ccc2occc12	CDK7 with cyclin H	enzyme activity, inhibitor, ADP detection	10 µM	-26%
CCN(CC)c1ccc(C2Nc3ccc(C(=O)c4ccccc4)cc3NC3=C2C(=O)CC(C)(C)C3)cc1 (stereo not shown)	HTR1B	ligand displacement, radioligand	10 µM	6%
Ic1cccc2cnccc12	PTGER4	ligand displacement, radioligand	10 µM	-6%
CO[C@H]1/C=C/O[C@@]2(C)Oc3c(C)c(O)c4c(O)c(c(/C=N/N5CCN(C)CC5)c(O)c4c3C2=O)NC(=O)/C(C)=C\C=C\[C@H](C)[C@H](O)[C@@H](C)[C@@H](O)[C@@H](C)[C@H](OC(C)=O)[C@@H]1C	CDK7 with cyclin H	enzyme activity, inhibitor, ADP detection	10 µM	23.1%
CN(C)C1CCN(CC#Cc2nn(C3CCCC3)c3nc(NCc4ccccc4)ncc23)C1 (stereo not shown)	Tyrosine-protein kinase SYK (SYK, Homo sapiens, UniProt P43405)	enzyme activity, inhibitor, FRET	1 µM	0%
